Screening results deposited in PubChem BioAssay by Broad Institute.
RAD52 inh = RAD52 (human) annealing inhibition; P43351; AID 651710; recombinant RAD52 DNA annealing, FRET fluorescence; actives 0.46% (n = 360,000); inhibition, % at 18.7 µM;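 active means every replicate showing at least 50% inhibition; inconclusive means mean inhibition at least 50% but not in every replicate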
Target sequence (P43351 whole entry, looked up): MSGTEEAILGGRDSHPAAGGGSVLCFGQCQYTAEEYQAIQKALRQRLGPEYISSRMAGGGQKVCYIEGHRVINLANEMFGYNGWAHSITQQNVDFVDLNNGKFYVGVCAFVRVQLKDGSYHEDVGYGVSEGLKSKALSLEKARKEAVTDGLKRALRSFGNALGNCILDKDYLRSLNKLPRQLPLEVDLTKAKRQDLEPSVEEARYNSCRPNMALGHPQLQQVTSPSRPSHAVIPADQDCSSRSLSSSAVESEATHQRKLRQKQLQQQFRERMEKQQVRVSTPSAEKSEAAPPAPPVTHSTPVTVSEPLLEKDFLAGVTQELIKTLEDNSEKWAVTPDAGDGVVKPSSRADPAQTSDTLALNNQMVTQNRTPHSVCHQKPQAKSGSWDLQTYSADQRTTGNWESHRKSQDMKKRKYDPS
RAD54 branch = blocks human RAD54 Holliday junction branch migration. Q92698. inhibition, % at 10.4 µM. actives 0.14% (n = 360,000). FAM/BHQ fluorescence;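 active means mean normalized replicate activity at least 40 and at least half of replicates scoring 40 or more; inconclusive means only one of the two criteria met; inactive means mean below 40 and under half of replicates reaching 40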;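 further: 0% = median of neutral control wells and 100% = median of positive control wells; inhibitors cause a drop in the FAM fluorescence signal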
MLL AF4-AF9 inh = inhibitors of human MLL-AF4/AF9 interaction; P42568; AlphaScreen, biotin-AF4 peptide binding to FLAG-AF9; inhibition, % at 10 µM; actives 0.47% (n = 350,000); AID 651704;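 active means every replicate reaching a set inhibition limit, whatever the replicate mean, cut at about 25% in these data; inconclusive means mean inhibition reaches that limit but some replicates miss it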;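 further: 0% = plate neutral control median and 100% = total signal loss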
N-glyco inh = blocks N-linked glycosylation in D54 reporter cells. reporter increase, % at 12.5 µM. actives 0.23% (n = 360,000). D54 ERlucT glycosylation luciferase reporter, 24 h; percent of 100 nM tunicamycin response. AID 588692;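 active means mean luciferase reporter signal, scaled so untreated is 0 and the glycosylation-blocking control 100, at or above a set limit in every replicate; inconclusive means mean reaches the limit but not every replicate does; inactive means mean below the limit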;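 further: luciferase carries N-glycosylation sites so blocking glycosylation raises the light; 0% = median of neutral control wells and 100% = median of 100 nM tunicamycin wells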
FN deposition inh = fibronectin deposition inhibition; AH1F fibroblasts, Alexa488-fibronectin deposition fluorescence, overnight; AID 743247; inhibition, % at 12.6 µM; actives 0.086% (n = 350,000);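 active means mean inhibition across replicates of 30% or more, regardless of how many single replicates reach that level; inconclusive means mean under 30% yet at least half of replicates reach 30%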;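 further: positive control wells lacked labelled fibronectin entirely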
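Assay system: AH1F fibroblasts assembling fluorescent fibronectin matrix; Amount: 10000 AH1F cells per well; Buffer or medium: DMEM, 2% serum; Probe or stimulus: Alexa488-fibronectin, 24 nM final in well; Doses: single compound dose, delivered by pin transfer; Incubation: 1 h adhesion, overnight exposure; Measured by: fluorescence 485/525 nm; Read-out: fibronectin deposition inhibition.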
Active calls of the source: *; ? = inconclusive; . = no result given. An excerpt weighted towards active compounds, which were near 0.92% of everything screened.

SMILES	RAD52 inh	RAD54 branch	MLL AF4-AF9 inh	N-glyco inh	FN deposition inh
O=C(Nc1ccc(Cc2ccncc2)cc1)c1ccc([N+](=O)[O-])o1	-3.7	-7.1	8.2	34.3*	10.4
O=C(CCN1CCCCC1)NCC[C@@H]1CC[C@@H](NS(=O)(=O)c2cccc(F)c2)[C@@H](CO)O1	-4.1	-0.6	-0.8	.	-7.7
COc1ccccc1-c1csc(C(NC(C)=O)c2ccccc2)n1 (centres undefined)	-16.1	-21.4	-1.3	41.7*	5.7
O=C(C[C@H]1C[C@@H]2c3cc(NC(=O)Nc4ccc(F)cc4)ccc3O[C@@H]2[C@@H](CO)O1)NC1CCCC1	.	.	.	.	-8.3
CC=Cc1ccc2n(c1=O)C[C@@H]1[C@@H](CO)[C@H](C(=O)NCc3ccccc3)[C@H]2N1Cc1ccccc1OC (mixture of isomers)	-50.4	.	-0.8	.	.
O=C(NC[C@@H]1CC[C@@H]2[C@@H](CN2S(=O)(=O)c2ccccc2[N+](=O)[O-])O1)C1CCOCC1	24.0	.	28.0*	.	.
O=C(c1cccc(F)c1)N1CC2(C1)[C@@H](c1ccccc1)[C@H](CO)N2C(=O)C1CCC1	-19.1	.	0.3	.	-5.2
O=C(Nc1cc(F)ccc1F)N1CCCCN2[C@H](C1)[C@H](c1ccc(C3=CCCCC3)cc1)[C@@H]2CO	27.3	-2.3	0.8	.	-5.6
CCC(=O)N1C[C@H]2[C@@H](c3ccccc31)[C@@H](CO)N2Cc1ccccc1Cl	-3.8	4.9	2.4	.	.
O=C1C=CC(=O)N1CCCCCCN1C(=O)C=CC1=O	.	.	.	.	47.6*
CO[C@@H]1CN(C)C(=O)c2ccc(N)cc2OC[C@@H](C)NC[C@H]1C	-13.8	0.6	-0.2	.	-11.7
CC(C)CN(Cc1c(O)ccc2ccccc12)CC(C)C	-24.1	.	1.5	4.6	2.5
CCN(CC)CCCNC(=O)C(C)n1nc(C)c2sc3ccccc3c2c1=O (centres undefined)	.	.	.	-0.8	-4.0
COc1cc2c(cc1OC)CN(c1nc(CN3CCCCC3)nc3sc4c(c13)CCCC4)CC2	.	.	.	-5.0	1.9
Cc1cccc(-n2ncc3c(NC(C)C)ncnc32)c1	-3.8	9.1	-50.5	-10.7	31.1*
CCc1cc(-c2n[nH]c(C)c2-c2nc3ccccc3n2C)c(O)c(CN2CCN(C)CC2)c1O	17.1	4.0	25.2*	4.3	.
COc1ccc(NC(C)C(=O)Nc2cc(C(F)(F)F)ccc2N2CCOCC2)c(OC)c1 (centres undefined)	-0.1	-7.9	26.0*	-4.7	4.9
Cc1[nH]nc2c1C(c1ccc(-c3ccc(Cl)cc3)o1)C(C#N)=C(N)O2 (centres undefined)	.	.	.	28.8*	13.3
COc1ccc(C#Cc2ccc3c(c2)[C@@H]2[C@@H](CCN2C(=O)c2ccncc2)[C@@H](CO)N3C)cc1	62.3*	15.6	2.6	.	-10.1
COc1cc(OC)c2ccc(=O)oc2c1C(CCN1CCN(c2ccccc2)CC1)c1ccc(N(C)C)cc1 (centres undefined)	-25.9	-10.1	26.1*	0.7	5.4
COc1ccccc1C#Cc1cnc2c(c1)C(=O)N([C@H](C)CO)C[C@H](C)[C@@H](CN(C)C(=O)CN(C)C)O2	47.1	11.2	14.1	.	.
CC(=O)NC1C(=O)N(CCN2CCOCC2)c2ccc(Br)cc21 (centres undefined)	23.2	-17.6	16.1	2.7	-10.7
CCOC(=O)N1CCN(C2=C(NS(=O)(=O)c3ccc(Br)cc3)C(=O)c3ccccc3C2=O)CC1	-15.8	-4.9	32.5*	-0.1	3.3
COc1cccc(CNC(=O)CCc2nnc3ccc(NCCCN4CCCC4=O)nn23)c1	1.0	-15.8	0.4	1.4	30.0*
COc1ccc(-c2cc(-c3ccc(O)cc3)nc(N)c2C#N)cc1OC	-36.5	0.8	-1.0	26.8*	-4.6
SMILES	RAD52 inh	RAD54 branch	MLL AF4-AF9 inh	N-glyco inh	FN deposition inh
CC(=O)Nc1c(-c2ccccc2)nc2ncccn12	-8.2	-1.4	48.1*	-0.6	-1.6
CN(C)CC(=O)N[C@H]1C[C@@H]2O[C@H](CO)CC[C@@H]2O[C@@H]1CCc1ccc(C#Cc2ccccc2)cc1	59.7*	.	5.4	.	.
O=C(Nc1ccc(Cc2ccncc2)cc1)c1cccc([N+](=O)[O-])c1	4.5	7.0	-1.0	-3.7	.
CCOC(=O)N1CCN(C2=C(NS(=O)(=O)c3ccccc3)C(=O)c3ccccc3C2=O)CC1	-4.1	-3.7	26.4*	0.3	-5.8
COc1ccc(/C=C/C(=O)Nc2ccccc2C(=O)NCC(c2ccc(OC)cc2)N(C)C)cc1 (centres undefined)	10.6	-1.0	25.7*	0.4	-6.2
Cc1[nH]ccc(=O)c1OCc1ccccc1	.	-12.5	.	1.4	5.0
O=c1[nH]c(=O)n(C2CC(O)C(CO)O2)cc1Br (centres undefined)	-6.8	.	-1.7	35.8*	12.3
O=C(c1cnccn1)N1CC(=O)N2[C@@H](CO)[C@H](c3ccc(C#CCC4CCCC4)cc3)[C@@H]2C1	-13.6	.	-4.1	.	.
COc1cc(F)ccc1-c1csc(C(NC(C)=O)c2ccccc2)n1 (centres undefined)	-11.1	-7.5	-1.5	50.2*	10.5
COC(=O)C1=C(C)Nc2nc(SCc3ccccc3)[nH]c(=O)c2C1c1cccs1 (centres undefined)	-10.7	5.3	48.7*	-0.8	-7.2
Cc1ccc(C)c(NC(=S)NC(NC(=O)Cc2cccc3ccccc23)C(Cl)(Cl)Cl)c1 (centres undefined)	.	5.0	.	73.5*	.
CC(Oc1ncnc2ccccc12)C(=O)Nc1cccc(S(=O)(=O)N2CCOCC2)c1 (centres undefined)	-13.8	-1.1	28.8*	1.7	1.3
Cc1c(O)cc2c(c1O)C(=O)CC(c1ccccc1)O2 (centres undefined)	-10.2	6.4	1.3	43.1*	.
O=C1CCC2c3ccc4ccccc4c3CCN12 (centres undefined)	.	3.7	.	4.3	30.4*
C[C@H]1CN([C@@H](C)CO)C(=O)Cc2cc(NC(=O)Nc3ccc4c(c3)OCO4)ccc2O[C@H]1CN(C)C(=O)Nc1ccccc1	.	1.8	.	.	.
CN1c2ccc(-c3ccccc3)cc2[C@@H]2[C@@H](CCN2C(=O)CN2CCOCC2)[C@@H]1CO	-8.5	4.1	0.6	.	30.0*
O=C(Nc1cccnc1)c1ccc(COc2ccccc2Br)o1	.	-2.4	.	2.9	.
O=c1cc(OCc2ccccc2)cc[nH]1	-3.7	-4.8	74.8*	3.4	2.8
COc1ccc(-c2csc(CCn3nc(C)cc3C)n2)cc1OC	4.9	-1.5	-17.7	0.0	37.2*
O=C(O)C[C@H]1C[C@H]2c3cc(NC(=O)CC4CC4)ccc3O[C@H]2[C@@H](CO)O1	-7.3	17.9	-1.5	.	3.2
COc1ccc2c3c([nH]c2c1)[C@H](CO)N(C(=O)C1CCCCC1)CC31CCN(Cc2nccs2)CC1	12.4	.	-2.0	.	.
C[C@H](CO)N1C[C@H](C)[C@@H](CN(C)Cc2ccc(C(F)(F)F)cc2)Oc2ccc(N(C)C)cc2CC1=O	3.9	1.4	33.4*	.	.
